Measurements of several laboratories.
Compare with care: the assays were run in different laboratories.
Observed: binding
CDK4: Cyclin-dependent kinase 4 (CDK4, Homo sapiens, UniProt P11802)
CDK4 with cyclin D3: Cyclin-dependent kinase 4, with cyclin D3 (CDK4, Homo sapiens, UniProt P11802)
CDK4 with cyclin D1: Cyclin-dependent kinase 4, with cyclin D1 (CDK4, Homo sapiens, UniProt P11802)

target | test | setting | remaining binding | SMILES
CDK4 |  | 0.1 µM | 99% | C1=C/COCc2cc(ccc2OCCN2CCCC2)Nc2nccc(n2)-c2cccc(c2)COC/1
CDK4 with cyclin D3 | competition with immobilised ligand | 1 µM | 33% | CNS(=O)(=O)c1ccc(Nc2ncc(C(F)(F)F)c(N3CCC[C@](C)(O)C3)n2)c(C)c1
CDK4 with cyclin D1 |  | 1 µM | 77% | CN1CCN(C(=O)c2ccc(NC(=O)Nc3ccc(N(C)c4ccnc(Nc5ccc(CS(C)(=O)=O)cc5)n4)cc3)cc2)CC1
CDK4 with cyclin D3 |  | 1 µM | 93% | COc1ccc2oc(-c3ccc4nc(N)oc4c3)c/c(=N\c3ccccc3NC(=O)CCN)c2c1
CDK4 | competition with immobilised ligand | 1 µM | 97% | C[C@]1(O)CCCN(c2nc(Nc3ccc(S(=O)(=O)N[C@H]4CC[C@H](CN5CCN(c6ccc(C7CCC(=O)NC7=O)cc6F)CC5)CC4)cc3F)ncc2C(F)(F)F)C1 (stereo partly drawn)
CDK4 with cyclin D1 |  | 1 µM | 97% | Cc1ccc(NC(=O)c2ccnc(C(F)(F)F)c2)cc1-c1cc(OCCO)nc(N2CCOCC2)c1
CDK4 with cyclin D3 | competition with immobilised ligand | 0.5 µM | 95% | CCCCC(=O)Nc1ccc(-c2ccc3ncn(CCC)c(=O)c3c2)cn1
CDK4 |  | 1 µM | 100% | COc1ccc2[nH]c3c4[nH]c5ccc(OC)cc5c4c4c(c3c2c1)C(=O)NC4=O
CDK4 with cyclin D3 | competition with immobilised ligand | 1 µM | 52% | Cc1cc(S(=O)(=O)N[C@H]2CC[C@H](CN3CCN(c4ccc(C5CCC(=O)NC5=O)cc4F)CC3)CC2)ccc1Nc1ncc(C(F)(F)F)c(N2CCC[C@](C)(O)C2)n1 (stereo partly drawn)
